According to ChEMBL document CHEMBL2331340, “Novel antitumor indolizino[6,7-b]indoles with multiple modes of action: DNA cross-linking and topoisomerase I and II inhibition” (J Med Chem, 2013):
The source made the active and inactive calls. No cut-off for these calls is given here.

How the values were obtained:
CCRF-CEM = assay: Cytotoxicity against human CCRF-CEM cells after 72 hrs by XTT assay; type: functional, cell-based
Outline: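 CCRF-CEM T-ALL cells incubated with compound for 72 h. XTT with phenazine methosulfate then added for 6 h at 37 °C, absorbance read at 450 and 630 nm. IC50 from six or seven concentrations by median-effect analysis; mean ± STDEV, n = 3.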

HCT-116 = assay: Cytotoxicity against human HCT116 cells after 72 hrs by Alamar blue assay; type: functional, cell-based; settings: HCT-116, 72 h
Outline: (§1)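 Cells exposed to compound for 72 h, then Alamar blue added with a further 10−12 h at 37 °C and a spectrophotometric read. IC50 from six or seven concentrations by median-effect analysis; mean ± STDEV, n = 3. CL141T is a line derived from a patient lung tumor passaged as a SCID mouse xenograft.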

[1] = Cytotoxicity against human OECM1 cells after 72 hrs by Alamar blue assay; type: functional, cell-based; settings: OECM1, 72 h; outline: as §1
[2] = Cytotoxicity against human CL141T cells after 72 hrs by Alamar blue assay; type: functional, cell-based; outline: as §1
PC-3 = assay: Cytotoxicity against human PC3 cells after 72 hrs by Alamar blue assay; type: functional, cell-based; settings: PC-3, 72 h; outline: as §1
[3] = Cytotoxicity against human H460 cells after 72 hrs by Alamar blue assay; type: functional, cell-based; settings: NCI-H460, 72 h; outline: as §1
MX1 = assay: Cytotoxicity against human MX1 cells after 72 hrs by SRB assay; type: functional, cell-based; settings: MX1, 72 h
Escherichia coli = assay: Induction of Escherichia coli pEGFP-N1 DNA interstrand cross-linking at 1 to 10 uM after 2 hrs by alkaline agarose gel shift assay
Outline: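 Plasmid pEGFP-N1 DNA (1500 ng) incubated with compound at 1, 5 and 10 μM in 3 mM NaCl/1 mM sodium phosphate pH 7.4/1 mM EDTA, 2 h at 37 °C. DNA then BamHI-linearized, EtOH-precipitated, denatured in 0.5 N NaOH/10 mM EDTA, run on 0.8% alkaline agarose at 4 °C (18 V, 22 h), stained with ethidium bromide.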

HT-29 = assay: Cytotoxicity against human HT-29 cells after 72 hrs by Alamar blue assay; type: functional, cell-based; settings: HT-29, 72 h; outline: as §1
A549 = assay: Cytotoxicity against human A549 cells after 72 hrs by Alamar blue assay; type: functional, cell-based; settings: A549, 72 h; outline: as §1
[4] = Cytotoxicity against human MES-SA cells after 72 hrs by Presto Blue assay; type: functional, cell-based
Outline: (§2)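 MES-SA and doxorubicin-resistant MES-SA/dx5 cells exposed for 72 h, then PrestoBlue added for 3 h at 37 °C, absorbance read at 570 and 600 nm. IC50 by median-effect analysis of six or seven concentrations; mean ± STDEV of three to six independent experiments.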

[5] = Resistance factor, ratio of IC50 for human KB-VIN10 cells to IC50 for human KB cells; type: functional
[6] = Cytotoxicity against human MES-SA/Dx5 cells after 72 hrs by Presto Blue assay; type: functional, cell-based; settings: MES-SA/Dx5, 72 h; outline: as §2
[7] = Cytotoxicity against human HEL299 cells; type: cell-based; settings: HEL 299
KB = assay: Cytotoxicity against human KB cells after 72 hrs by Alamar blue assay
[8] = Cytotoxicity against human KB-VIN10 cells after 72 hrs by Alamar blue assay; settings: KB-VIN10, 72 h
MES-SA = assay: Resistance factor, ratio of IC50 for human MES-SA/Dx5 cells to IC50 for human MES-SA cells; type: functional

SMILES | IC50 (CCRF-CEM) [µM] | IC50 (HCT-116) [µM] | IC50 [1] [µM] | IC50 [2] [µM] | IC50 (PC-3) [µM] | further results
COc1ccc(-c2c(COC(=O)NC(C)C)c(COC(=O)NC(C)C)c3n2Cc2c(c4ccccc4n2C)C3)cc1 | 0.12 | 5.93 | 4.17 | 4 | 6.84 | IC50 [3]: 9.52 µM
COc1cc(-c2c(CO)c(CO)c3n2Cc2c(c4ccccc4n2C)C3)cc(OC)c1OC | 4.45 |  |  |  |  | 
CCNC(=O)OCc1c(COC(=O)NCC)c(-c2ccc(F)cc2)n2c1Cc1c(n(C)c3ccccc13)C2 | 0.39 |  | 8.6 | 12.4 | 14.6 | 
CCNC(=O)OCc1c(COC(=O)NCC)c2n(c1C)Cc1c(c3ccccc3n1Cc1ccccc1)C2 | 0.14 | 3.84 | 5.42 |  | 5.05 | IC50 [3]: 8.31 µM
CCNC(=O)OCc1c(COC(=O)NCC)c(-c2ccccc2)n2c1Cc1c(n(C)c3ccccc13)C2 | 0.23 |  | 5.19 | 10.5 | 9.13 | 
CC(C)NC(=O)OCc1c(COC(=O)NC(C)C)c(-c2ccc(Cl)cc2)n2c1Cc1c(n(C)c3ccccc13)C2 | 0.44 | 9.28 | 12.7 | 14 | 13.1 | IC50 (MX1): 12.4 µM
CCNC(=O)OCc1c(COC(=O)NCC)c2n(c1C)Cc1c(c3ccccc3n1CC)C2 | 0.14 | 3.22 | 4.9 | 1.4 | 4.61 | Activity (Escherichia coli): Active; IC50 [3]: 5.14 µM
COc1ccc(-c2c(CO)c(CO)c3n2Cc2c(c4ccccc4n2C)C3)cc1 | 1.3 |  |  |  |  | 
Cc1c(COC(=O)NC(C)C)c(COC(=O)NC(C)C)c2n1Cc1c(c3ccccc3n1C)C2 | 0.03 | 1.26 | 1.45 | 2.43 | 3.03 | IC50 (HT-29): 10.8 µM; IC50 (A549): 3.81 µM; IC50 (MX1): 0.25 µM
Cc1c(CO)c(CO)c2n1Cc1c(c3ccccc3n1Cc1ccccc1)C2 | 0.29 |  | 4.17 | 2.76 | 4.52 | 
CCc1c(COC(=O)NC(C)C)c(COC(=O)NC(C)C)c2n1Cc1c(c3ccccc3n1C)C2 | 0.16 | 2.22 | 2.02 | 2.66 | 2.1 | 
Cn1c2c(c3ccccc31)Cc1c(CO)c(CO)c(-c3ccc(Cl)cc3)n1C2 | 4.58 | 17.5 | 17.2 | 23.8 | 12.9 | IC50 (MX1): 11.3 µM
CCNC(=O)OCc1c(COC(=O)NCC)c(-c2ccc(F)c(F)c2)n2c1Cc1c(n(C)c3ccccc13)C2 | 0.13 |  | 14.4 | 9.61 | 6.76 | IC50 [3]: 18.9 µM
CCn1c2c(c3ccccc31)Cc1c(COC(=O)NC(C)C)c(COC(=O)NC(C)C)c(C)n1C2 | 0.14 | 2.2 | 2.27 | 1.88 | 3.28 | IC50 (HT-29): 6.36 µM; IC50 (A549): 2.64 µM
CCc1c(CO)c(CO)c2n1Cc1c(c3ccccc3n1C)C2 | 0.2 |  | 2.11 | 1.32 | 3.32 | IC50 [4]: 0.77 µM; Ratio IC50 [5]: 0.79; IC50 [6]: 0.47 µM; IC50 (HT-29): 8.56 µM; IC50 [7]: 4.24 µM; IC50 (KB): 1.97 µM; IC50 [8]: 1.56 µM; Ratio IC50 (MES-SA): 0.61; IC50 (A549): 3.15 µM
CC(C)NC(=O)OCc1c(COC(=O)NC(C)C)c(-c2ccc(F)c(F)c2)n2c1Cc1c(n(C)c3ccccc13)C2 | 0.44 |  | 15.2 | 18.3 | 34.2 | 
CCNC(=O)OCc1c(COC(=O)NCC)c(-c2ccc(OC)cc2)n2c1Cc1c(n(C)c3ccccc13)C2 | 0.1 | 7.1 | 6.15 | 8.13 | 8.3 | 

SMILES | IC50 (CCRF-CEM) [µM] | IC50 (HCT-116) [µM] | IC50 [1] [µM] | IC50 [2] [µM] | IC50 (PC-3) [µM] | further results
CCNC(=O)OCc1c(COC(=O)NCC)c(-c2ccc(Cl)cc2)n2c1Cc1c(n(C)c3ccccc13)C2 | 0.35 | 1.17 | 9.01 | 7.88 | 4.95 | IC50 (MX1): 1.83 µM
COc1ccc(-c2c(CO)c(CO)c3n2Cc2c(c4ccccc4n2C)C3)cc1OC | 0.96 |  | 37.2 | 33.1 | 37.9 | 
CCNC(=O)OCc1c(COC(=O)NCC)c(-c2ccc(OC)c(OC)c2)n2c1Cc1c(n(C)c3ccccc13)C2 | 0.3 |  | 5.29 | 11.2 | 8.03 | 
Cn1c2c(c3ccccc31)Cc1c(CO)c(CO)c(-c3ccc(F)c(Cl)c3)n1C2 | 14.4 |  |  |  |  | 
COc1ccc(-c2c(COC(=O)NC(C)C)c(COC(=O)NC(C)C)c3n2Cc2c(c4ccccc4n2C)C3)cc1OC | 0.3 |  |  |  |  | 
COc1cc(-c2c(COC(=O)NC(C)C)c(COC(=O)NC(C)C)c3n2Cc2c(c4ccccc4n2C)C3)cc(OC)c1OC | 0.95 |  |  |  |  | 
Cc1c(COC(=O)NC(C)C)c(COC(=O)NC(C)C)c2n1Cc1c(c3ccccc3n1Cc1ccccc1)C2 | 0.1 | 3.92 | 4.2 | 4.66 | 4.18 | IC50 [3]: 7.26 µM
CCNC(=O)OCc1c(COC(=O)NCC)c(-c2cc(OC)c(OC)c(OC)c2)n2c1Cc1c(n(C)c3ccccc13)C2 | 0.62 |  |  |  |  | 
CC[C@]1(O)C[C@H]2CN(CCc3c([nH]c4ccccc34)[C@@](C(=O)OC)(c3cc4c(cc3OC)N(C=O)[C@H]3[C@@](O)(C(=O)OC)[C@H](OC(C)=O)[C@]5(CC)C=CCN6CC[C@]43[C@@H]65)C2)C1 [VINCRISTINE] |  |  |  |  |  | Ratio IC50 [5]: 143.7; IC50 (KB): 0.00211 µM; IC50 [8]: 0.303 µM
CCNC(=O)OCc1c(COC(=O)NCC)c2n(c1CC)Cc1c(c3ccccc3n1C)C2 | 0.16 | 1.8 | 3.9 | 2.85 | 5 | 
Cn1c2c(c3ccccc31)Cc1c(CO)c(CO)c(-c3ccc(F)cc3)n1C2 | 1.46 |  |  |  |  | 
Cn1c2c(c3ccccc31)Cc1c(CO)c(CO)c(-c3ccccc3)n1C2 | 1.17 |  |  |  |  | 
CC(C)NC(=O)OCc1c(COC(=O)NC(C)C)c(-c2ccc(F)c(Cl)c2)n2c1Cc1c(n(C)c3ccccc13)C2 | 1.91 |  |  |  |  | 
CCNC(=O)OCc1c(COC(=O)NCC)c(-c2ccc(F)c(Cl)c2)n2c1Cc1c(n(C)c3ccccc13)C2 | 1.8 |  |  |  |  | 
COc1cccc2c1C(=O)c1c(O)c3c(c(O)c1C2=O)C[C@@](O)(C(=O)CO)C[C@@H]3O[C@H]1C[C@H](N)[C@H](O)[C@H](C)O1 [DOXORUBICIN] |  |  |  |  |  | IC50 [4]: 0.038 µM; IC50 [6]: 2.3 µM; Ratio IC50 (MES-SA): 60.52
Cn1c2c(c3ccccc31)Cc1c(CO)c(CO)c(-c3ccc(F)c(F)c3)n1C2 | 7.94 |  |  |  |  | 
CC(C)NC(=O)OCc1c(COC(=O)NC(C)C)c(-c2ccccc2)n2c1Cc1c(n(C)c3ccccc13)C2 | 0.13 |  | 4.87 | 9.6 | 7.84 | IC50 [3]: 4.72 µM
